Measured values published in ChEMBL document CHEMBL4428026, “Discovery of New Monocarbonyl Ligustrazine-Curcumin Hybrids for Intervention of Drug-Sensitive and Drug-Resistant Lung Cancer” (J Med Chem, 2016).
Calls of active or inactive are those of the source. The calls are words filed in the database; no cut-off is given here.

Columns and labels:
[1] = Acute toxicity in ICR mouse assessed as mortality at 200 to 450 mg/kg, ip measured on day 4 to 14 post treatment; type: organism-based; settings: in vivo
Method in brief: (§1)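 Male and female ICR mice (7 weeks), randomized, 10 per group, given one intraperitoneal dose at 200, 250, 300, 350, 400 or 450 mg/kg. Animals were watched for abnormal behaviour and deaths up to two weeks. Deaths were tallied at 1 h, 4 h, day 3 and days 4-14, with survival on day 14. LD50 was calculated with 95% confidence limits.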

A549 [2] = assay: Induction of apoptosis in human A549 cells assessed as increase in Bax to Bcl2 ratio at 2.1 to 4.2 uM after 24 hrs by Western blot method; type: functional, cell-based
Method in brief: (§2)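 Cells were plated at 1 × 10^6/well overnight, then treated 24 h with vehicle DMSO (0.1%, v/v) or compound (A549, 2.1 or 4.2 µM; A549/DDP, 0.6 or 1.2 µM). Lysis was at 4 °C. Lysates were run on SDS-PAGE (7.5% gel, 20 µg/lane) and immunoblotted with ECL detection; phospho-Akt Ser473 and phospho-ERK Thr202/Tyr204 were probed. Bands were normalized to GAPDH (TrxR, Trx) or β-actin. Three independent experiments were run.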

A549/CDDP [3] = assay: Inhibition of ERK phosphorylation in human A549/CDDP cells at 0.6 to 1.2 uM after 24 hrs by Western blot method; type: cell-based; method in brief: as §2
A549/CDDP [4] = assay: Induction of apoptosis in human A549/CDDP cells assessed as increase in Bax expression at 0.6 to 1.2 uM after 24 hrs by Western blot method; type: functional, cell-based; method in brief: as §2
A549 [5] = assay: Inhibition of ERK phosphorylation in human A549 cells at 2.1 to 4.2 uM after 24 hrs by Western blot method; type: cell-based; method in brief: as §2
[6] = Toxicity in BALB/c nude mouse xenografted with human A549/CDDP cells assessed as body weight at 40 mg/kg, ip administered daily for 15 consecutive days measured on day 1 (reference value: 19.3 +/- 1.55 g); type: organism-based; settings: in vivo
A549 [7] = assay: Induction of ROS generation in human A549 cells 2.1 to 4.2 uM after 60 mins by DHE staining-based fluorescence assay in presence of NAC; type: functional, cell-based
A549 [8] = assay: Inhibition of NFkappaB phosphorylation in human A549 cells at 2.1 to 4.2 uM after 24 hrs by Western blot method; type: cell-based; method in brief: as §2
A549/CDDP [9] = assay: Decrease in Trx expression in human A549/CDDP cells at 0.6 to 1.2 uM after 24 hrs by Western blot method; type: functional, cell-based; method in brief: as §2
[10] = molecular target: T1, ATP-dependent translocase ABCB1 (Homo sapiens, UniProt P08183); assay: Inhibition of P-gp in human A549/CDDP cells assessed as accumulation of rhodamine 123 at 0.03 to 1.2 uM by flow cytometry; type: cell-based
Method in brief: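 A549/DDP cells were treated with compound (0.03-1.2 µM), with verapamil as the reference P-gp inhibitor. Intracellular rhodamine 123 accumulation was measured by flow cytometry.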

[11] = Acute toxicity in ICR mouse assessed as mortality at 200 to 450 mg/kg, ip measured at 1 hr post treatment; type: organism-based; settings: in vivo; method in brief: as §1
A549 [12] = assay: Antiproliferative activity against human A549 cells after 72 hrs by MTT assay; type: functional, cell-based; settings: A549, 72 h
Method in brief: (§3)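 Cells (A549, A549/DDP, SPC-A-1, LTEP-G-2, non-tumor bronchial epithelial HBE) were exposed in triplicate to vehicle or compound for 72 h. MTT (5 mg/mL in PBS) was then added for 4 h, formazan was dissolved in DMSO, and absorbance was read at 570 nm. IC50 values were derived from viability.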

A549/CDDP [13] = assay: Decrease in TrxR expression in human A549/CDDP cells at 0.6 to 1.2 uM after 24 hrs by Western blot method; type: functional, cell-based; method in brief: as §2
A549 [14] = assay: Induction of apoptosis in human A549 cells assessed as increase in Bax expression at 2.1 to 4.2 uM after 24 hrs by Western blot method; type: functional, cell-based; method in brief: as §2
[15] = molecular target: T1, ATP-dependent translocase ABCB1; assay: Inhibition of P-gp ATPase activity in human A549/CDDP cells at 40 uM by luminescence assay (reference value: 706683 +/- 23554 RLU); type: cell-based
[16] = Acute toxicity in ICR mouse assessed as mortality at 450 mg/kg, ip; type: organism-based; settings: in vivo; method in brief: as §1
Thioredoxin reductase [17] = molecular target: T2, Thioredoxin reductase (Homo sapiens, UniProt Q16881+Q9NNW7+Q86VQ6); assay: Inhibition of thioredoxin reductase in human A549/CDDP cells by DTNB dye based microplate spectrophotometry; type: cell-based
Method in brief: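 A549 or A549/DDP cells were treated with varying compound concentrations for 24 h, then harvested, homogenized and centrifuged. Protein (50 µg) was reacted in triplicate with NADPH and DTNB in TE buffer at 37 °C for 1 h, and TNB was read at 412 nm. Activity was taken from a purified-TrxR standard curve, and IC50 was derived.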

[18] = Acute toxicity in ICR mouse assessed as survival at 300 mg/kg, ip measured on day 14; type: organism-based; settings: in vivo; method in brief: as §1
[19] = molecular target: RAC-alpha serine/threonine-protein kinase (Homo sapiens) (UniProt P31749); assay: Inhibition of Akt phosphorylation in human A549 cells at 2.1 to 4.2 uM after 24 hrs by Western blot method; type: cell-based; method in brief: as §2
A549/CDDP [20] = assay: Induction of apoptosis in human A549/CDDP cells assessed as increase in cleaved caspase 3 level at 0.6 to 1.2 uM after 24 hrs by Western blot method; type: functional, cell-based; method in brief: as §2
A549/CDDP [21] = assay: Induction of apoptosis in human A549/CDDP cells assessed as decrease in Bcl2 expression at 0.6 to 1.2 uM after 24 hrs by Western blot method; type: functional, cell-based; method in brief: as §2
A549 [22] = assay: Induction of apoptosis in human A549 cells assessed as increase in cleaved PARP level at 2.1 to 4.2 uM after 24 hrs by Western blot method; type: functional, cell-based; method in brief: as §2
A549/CDDP [23] = assay: Induction of ROS generation in human A549/CDDP cells 0.6 to 1.2 uM after 60 mins by DHE staining-based fluorescence assay in presence of GSH; type: functional, cell-based
Thioredoxin reductase [24] = molecular target: T2, Thioredoxin reductase; assay: Inhibition of thioredoxin reductase (unknown origin) after 2 hrs by DTNB dye based microplate spectrophotometry; type: protein assay
Method in brief: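 NADPH-reduced TrxR (0.16 µM) was preincubated in triplicate with vehicle DMSO (0.1%, v/v) or varying compound concentrations for 2 h. It was then reacted with 2 mM DTNB and 200 µM NADPH for 3 min, and absorbance was read at 412 nm. IC50 was derived.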

[25] = Antiproliferative activity against human LTEP-G2 cells after 72 hrs by MTT assay; type: functional, cell-based; method in brief: as §3
A549 [26] = assay: Induction of ROS generation in human A549 cells 2.1 to 4.2 uM after 60 mins by DHE staining-based fluorescence assay in presence of GSH; type: functional, cell-based
A549/CDDP [27] = assay: Induction of apoptosis in human A549/CDDP cells at 0.6 to 1.2 uM after 24 hrs by annexin V-FITC/propidium iodide staining-based flow cytometry; type: functional, cell-based
Method in brief: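 Cells were seeded at 1 × 10^5/well and treated 24 h with DMSO (1%) or compound. They were then washed in PBS, stained with FITC-Annexin V and propidium iodide, and apoptotic fractions were quantified by flow cytometry.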

A549/CDDP [28] = assay: Induction of apoptosis in human A549/CDDP cells assessed as increase in Bax to Bcl2 ratio at 0.6 to 1.2 uM after 24 hrs by Western blot method; type: functional, cell-based; method in brief: as §2

T1 sequence (P08183 whole entry): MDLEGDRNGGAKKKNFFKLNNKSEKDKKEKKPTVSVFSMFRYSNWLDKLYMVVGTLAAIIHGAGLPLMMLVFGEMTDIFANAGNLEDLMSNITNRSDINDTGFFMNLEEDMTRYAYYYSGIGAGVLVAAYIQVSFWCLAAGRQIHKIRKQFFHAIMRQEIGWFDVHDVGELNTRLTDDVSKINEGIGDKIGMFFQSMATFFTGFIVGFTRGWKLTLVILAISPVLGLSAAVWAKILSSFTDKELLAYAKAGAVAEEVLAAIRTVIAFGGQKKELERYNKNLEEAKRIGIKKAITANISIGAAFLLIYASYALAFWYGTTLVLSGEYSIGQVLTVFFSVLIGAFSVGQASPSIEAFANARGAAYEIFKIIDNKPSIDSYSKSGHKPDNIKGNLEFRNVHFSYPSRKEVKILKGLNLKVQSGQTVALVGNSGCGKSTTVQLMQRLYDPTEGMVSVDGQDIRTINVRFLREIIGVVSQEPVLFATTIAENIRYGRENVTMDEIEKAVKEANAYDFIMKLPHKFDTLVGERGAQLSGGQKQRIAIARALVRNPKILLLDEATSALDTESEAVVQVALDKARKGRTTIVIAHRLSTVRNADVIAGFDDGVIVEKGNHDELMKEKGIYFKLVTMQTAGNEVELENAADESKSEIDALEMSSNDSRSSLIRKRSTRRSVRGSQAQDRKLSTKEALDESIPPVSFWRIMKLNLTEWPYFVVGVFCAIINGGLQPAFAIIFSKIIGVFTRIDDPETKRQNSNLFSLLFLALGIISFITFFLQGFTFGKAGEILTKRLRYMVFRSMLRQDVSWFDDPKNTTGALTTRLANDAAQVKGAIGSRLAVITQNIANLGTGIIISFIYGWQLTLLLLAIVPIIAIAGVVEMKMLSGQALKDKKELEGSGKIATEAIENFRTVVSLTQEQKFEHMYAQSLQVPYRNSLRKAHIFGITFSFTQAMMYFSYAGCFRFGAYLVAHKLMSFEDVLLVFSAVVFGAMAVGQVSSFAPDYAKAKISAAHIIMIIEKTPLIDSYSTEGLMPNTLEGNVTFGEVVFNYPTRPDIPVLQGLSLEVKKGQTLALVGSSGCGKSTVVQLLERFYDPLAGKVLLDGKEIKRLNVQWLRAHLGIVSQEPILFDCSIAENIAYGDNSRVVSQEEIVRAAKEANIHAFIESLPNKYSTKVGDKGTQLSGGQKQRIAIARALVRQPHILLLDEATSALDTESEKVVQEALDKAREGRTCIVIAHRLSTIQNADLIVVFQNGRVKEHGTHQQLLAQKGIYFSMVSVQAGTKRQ
Sequence of RAC-alpha serine/threonine-protein kinase (Homo sapiens) (P31749 whole entry): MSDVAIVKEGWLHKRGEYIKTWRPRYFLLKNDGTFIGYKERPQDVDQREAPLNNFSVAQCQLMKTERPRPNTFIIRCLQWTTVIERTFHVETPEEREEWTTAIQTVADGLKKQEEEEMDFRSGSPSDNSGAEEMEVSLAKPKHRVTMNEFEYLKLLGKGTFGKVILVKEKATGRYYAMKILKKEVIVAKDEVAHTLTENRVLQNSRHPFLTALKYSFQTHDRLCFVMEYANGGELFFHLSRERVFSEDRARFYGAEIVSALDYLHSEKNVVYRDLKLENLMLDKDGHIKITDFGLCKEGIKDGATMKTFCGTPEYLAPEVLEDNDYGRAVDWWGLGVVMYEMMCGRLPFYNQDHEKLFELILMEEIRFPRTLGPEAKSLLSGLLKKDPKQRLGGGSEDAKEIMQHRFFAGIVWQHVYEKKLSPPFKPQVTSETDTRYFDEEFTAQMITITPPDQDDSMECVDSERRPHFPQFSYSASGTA

## COc1cc(/C=C/C(=O)/C=C/c2nc(C)c(C)nc2C)ccc1O
[1]
  Activity: Non-Toxic
A549 [2]
  Activity: Active
A549/CDDP [3]
  inhibition: Active
A549/CDDP [4]
  Activity: Active
A549 [5]
  inhibition: Active
[6]
  Activity: 19.9 g
A549 [7]
  Activity: inactive
A549 [8]
  inhibition: Active
A549/CDDP [9]
  Activity: Active
[10]
  inhibition (INH): Active
[11]
  Activity: Non-Toxic
A549 [12]
  IC50: 2190 nM
A549/CDDP [13]
  Activity: Active
A549 [14]
  Activity: Active
[15]
  Activity: 761592 RLU
[16]
  Activity: Toxic
Thioredoxin reductase [17]
  IC50: 1220 nM
[18]
  survival at 14 day: 50%
[19]
  inhibition: Active
A549/CDDP [20]
  Activity: Active
A549/CDDP [21]
  Activity: Active
A549 [22]
  Activity: Active
A549/CDDP [23]
  Activity: inactive
Thioredoxin reductase [24]
  IC50: 2950 nM
[25]
  IC50: 2880 nM
A549 [26]
  Activity: inactive
A549/CDDP [27]
  Activity: Active
A549/CDDP [28]
  Activity: Active
